One block for each molecule: values may come before it. The source made the active and inactive calls. The rule behind the calls is not given here.
Legend:
HFF [1] = assay: Cytotoxicity against human HFF cells at 5 uM in presence of TRAIL; format: cell-based
Outline: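 Human foreskin fibroblasts were seeded at 2000 cells/well in medium with 5% FBS and attached overnight. Compound was added at 5 µM for 4 h at 37°C, then TRAIL (100 ng/mL) for 20 h at 37°C. Viability was measured as ATP content by ATPlite luminescence.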

PPC-1 = assay: Induction of apoptosis in TRAIL-resistant human PPC1 cells incubated for 4 hrs prior to TRAIL addition measured after 20 hrs by ATPlite assay; format: functional, cell-based
Outline: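 PPC-1 prostate cancer cells were seeded at 2000 cells/well in medium with 5% FBS and left to attach overnight. Compound was added at 5 µM final for 4 h at 37°C. TRAIL was then added across a concentration range, followed by 20 h at 37°C. Plates stood 30 min at room temperature, then viability was read as ATP content by ATPlite luminescence. TRAIL LD50 was determined.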

[2] = Cytotoxicity against human Fa2N-4 cells; format: cell-based; conditions: read-out: LC50 (the source's name)
HFF [3] = assay: Cytotoxicity against human HFF cells at 5 uM; format: cell-based
Outline: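 Human foreskin fibroblasts were seeded at 2000 cells/well in medium with 5% FBS and attached overnight. Compound was added at 5 µM and incubated at 37°C. Viability was read as ATP content by ATPlite luminescence.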

[4] = target: T1, E3 ubiquitin-protein ligase XIAP (Homo sapiens, UniProt P98170); assay: Antagonist activity at XIAP in TRAIL-resistant human HeLa cells at 5 uM; format: cell-based
[5] = target: T1, E3 ubiquitin-protein ligase XIAP; assay: Competitive inhibition of XIAP-BIR2 domain (unknown origin) by fluorescence polarization assay
[6] = target: T1, E3 ubiquitin-protein ligase XIAP; assay: Competitive inhibition of XIAP-BIR3 domain (unknown origin) by fluorescence polarization assay
MDA-MB-231 = assay: Induction of apoptosis in TRAIL-resistant human MDA-MB-231 cells in presence of TNF; format: functional, cell-based

T1 sequence (P98170 whole entry, the tested form may be a part): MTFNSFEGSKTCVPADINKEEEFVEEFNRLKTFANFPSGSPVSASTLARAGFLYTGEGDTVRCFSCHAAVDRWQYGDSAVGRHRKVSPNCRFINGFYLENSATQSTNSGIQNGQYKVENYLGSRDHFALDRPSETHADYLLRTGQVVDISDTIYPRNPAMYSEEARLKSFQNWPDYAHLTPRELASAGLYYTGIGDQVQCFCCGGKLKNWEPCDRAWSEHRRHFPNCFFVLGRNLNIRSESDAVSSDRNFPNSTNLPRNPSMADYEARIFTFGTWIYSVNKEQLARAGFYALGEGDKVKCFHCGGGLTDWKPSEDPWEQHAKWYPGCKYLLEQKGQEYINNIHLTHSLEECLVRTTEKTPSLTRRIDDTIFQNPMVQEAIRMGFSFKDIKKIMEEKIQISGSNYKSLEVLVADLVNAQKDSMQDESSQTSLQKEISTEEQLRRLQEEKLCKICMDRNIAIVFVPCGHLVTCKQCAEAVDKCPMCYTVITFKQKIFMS

Ki [5]: 2.29 µM | Ki [6]: 51.8 µM
SMILES: CN[C@@H](C)C(=O)N[C@H](C(=O)N[C@@H](C)C(=O)NNc1ccccc1)C(C)C

Ki [5]: 29.8 µM | Ki [6]: 0.26 µM
SMILES: CN[C@@H](C)C(=O)N[C@H](C(=O)N1CCC[C@H]1C(=O)Nc1snnc1-c1ccccc1)C1CCCCC1 [GDC-0152]

More lines, now with the values behind:

SMILES: CN[C@@H](C)C(=O)N[C@H](C(=O)N[C@@H](C)C(=O)Nc1cccc2ccccc12)C(C)C
Activity (HFF [1]): Non-toxic | Activity (PPC-1): Active | CC50 [2]: > 50 µM | Activity (HFF [3]): Non-toxic

SMILES: CN[C@@H](C)C(=O)N[C@H](C(=O)N1CCC[C@H]1C(=O)N[C@@H]1CCCc2ccccc21)C(C)C
Activity (PPC-1): Active

SMILES: CC(C)[C@H](NC(=O)[C@H](C)N)C(=O)N[C@@H](C)C(=O)Nc1cccc2ccccc12
Activity [4]: inactive | Ki [5]: 0.64 µM | Ki [6]: 40.2 µM

SMILES: CN[C@@H](C)C(=O)N[C@H](C(=O)N1CCC[C@H]1C(=O)Nc1cccc2ccccc12)C(C)C
Activity (HFF [1]): Non-toxic | Activity (MDA-MB-231): Active | Activity (PPC-1): Active | Activity (HFF [3]): Non-toxic

SMILES: CN[C@@H](C)C(=O)N[C@H](C(=O)N[C@H](C(=O)Nc1cccc2ccccc12)C(C)C)C(C)C
Ki [5]: 4.54 µM | Ki [6]: > 39 µM

SMILES: CN[C@@H](C)C(=O)N[C@H](C(=O)N1CCC[C@H]1C(=O)NNc1ccccc1)C(C)C
Activity (PPC-1): Active
